Experimental data as given in ChEMBL document CHEMBL5252639, “Exploration of cytotoxic potential and tubulin polymerization inhibition activity of cis-stilbene-1,2,3-triazole congeners” (RSC Med Chem, 2023).
Activity calls are given as the source filed them. No cut-off for these calls is given here.

Legend:
[1] = test system: A549; assay: Cytotoxicity against human A549 cells assessed as inhibition of cell growth measured for 24 hrs by MTT assay; type: functional, cell-based; details: A549, 24 h
How it was run: (§1)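 Cells were kept at 37 °C with 5% CO2 in suitable medium with 10% FBS and 1% antibiotic-antimycotic, and passaged at 80-90% confluency using 0.25% trypsin/1 mM EDTA. They were seeded at 1×10^3–4×10^3 cells/well and attached overnight. Compounds came from 10 mM DMSO stocks diluted in medium and were applied for 24 h. MTT (0.5 mg/mL) was added for 4 h at 37 °C, formazan was dissolved in DMSO, and absorbance was read at 570 nm.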

[2] = test system: BT-474; assay: Cytotoxicity against human BT-474 cells assessed as inhibition of cell growth measured for 24 hrs by MTT assay; type: functional, cell-based; details: BT-474, 24 h; how it was run: as §1
[3] = test system: B16-F10; assay: Cytotoxicity against mouse B16-F10 cells assessed as inhibition of cell growth measured for 24 hrs by MTT assay; type: functional, cell-based; details: B16-F10, 24 h; how it was run: as §1
[4] = Cytotoxicity against human HaCaT cells assessed as inhibition of cell growth measured for 24 hrs by MTT assay; type: toxicity, cell-based; how it was run: as §1
[5] = test system: HCT-116; assay: Induction of morphological change in human HCT-116 cells assessed as change in cell shape incubated for 24 hrs by phase contrast microscopic analysis; type: functional, cell-based; details: dose 1.62-6.5 µM
How it was run: (§2)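 HCT-116 plated at 1 × 10^6 cells/mL in RPMI + 10% FBS and allowed to adhere 24 h at 37 °C, 5% CO2. […] After 24 h, morphology imaged by phase-contrast microscopy at 20X.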

[6] = test system: HCT-116; assay: Induction of morphological change in human HCT-116 cells assessed as cell rounding incubated for 24 hrs by phase contrast microscopic analysis; type: functional, cell-based; details: dose 1.62-6.5 µM; how it was run: as §2
[7] = test system: HCT-116; assay: Induction of morphological change in human HCT-116 cells assessed as cell detachment incubated for 24 hrs by phase contrast microscopic analysis; type: functional, cell-based; how it was run: as §2
[8] = test system: HCT-116; assay: Induction of apoptosis in human HCT-116 cells assessed as horseshoe shaped nuclei measured for 24 hrs by DAPI staining based microscopic analysis; type: functional, cell-based; details: dose 1.62-6.5 µM
How it was run: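 Then PBS wash, 4% paraformaldehyde fixation 30 min, 0.1% Triton X permeabilisation 15 min, 1 µM DAPI 15 min, PBS wash. Imaged by fluorescence microscopy (ex 350/em 460 nm), 20X.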

[9] = test system: HCT-116; assay: Induction of apoptosis in human HCT-116 cells assessed as formation of membrane blebs at 1.62 uM measured for 24 hrs by AO/EB staining based microscopic analysis; type: functional, cell-based
[10] = test system: HCT-116; assay: Induction of apoptosis in human HCT-116 cells assessed as micronuclei formation at 3.25 to 6.50 uM measured for 24 hrs by AO/EB staining based microscopic analysis; type: functional, cell-based; details: dose 3.25-6.5 µM
How it was run: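 Media removed; acridine orange and ethidium bromide (10 µg/ml, equal volumes) added in 1 mL PBS. Imaged immediately by fluorescence microscopy (excitation 488 nm, emission 550 nm) at 20X.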

[11] = test system: HCT-116; assay: Induction of apoptosis in human HCT-116 cells assessed as early apoptotic cells at 1.62 uM measured after 24 hrs by Annexin V-FITC/propidium iodide staining based flow cytometry (reference value: 0.28%); type: functional
[12] = test system: HCT-116; assay: Induction of apoptosis in human HCT-116 cells assessed as necrotic cells at 1.62 uM measured after 24 hrs by Annexin V-FITC/propidium iodide staining based flow cytometry (reference value: 0.00%); type: functional
[13] = test system: HCT-116; assay: Induction of apoptosis in human HCT-116 cells assessed as viable cells at 3.25 uM measured after 24 hrs by Annexin V-FITC/propidium iodide staining based flow cytometry (reference value: 99.71%); type: functional; details: read-out: Activity
[14] = test system: HCT-116; assay: Induction of apoptosis in human HCT-116 cells assessed as early apoptotic cells at 3.25 uM measured after 24 hrs by Annexin V-FITC/propidium iodide staining based flow cytometry (reference value: 0.28%); type: functional
[15] = test system: HCT-116; assay: Induction of apoptosis in human HCT-116 cells assessed as late apoptotic cells at 3.25 uM measured after 24 hrs by Annexin V-FITC/propidium iodide staining based flow cytometry (reference value: 0.00%); type: functional
[16] = test system: HCT-116; assay: Induction of apoptosis in human HCT-116 cells assessed as necrotic cells at 3.25 uM measured after 24 hrs by Annexin V-FITC/propidium iodide staining based flow cytometry (reference value: 0.00%); type: functional
[17] = test system: HCT-116; assay: Induction of apoptosis in human HCT-116 cells assessed as early apoptotic cells at 6.50 uM measured after 24 hrs by Annexin V-FITC/propidium iodide staining based flow cytometry (reference value: 0.28%); type: functional; details: dose 6.5 µM
[18] = test system: HCT-116; assay: Induction of apoptosis in human HCT-116 cells assessed as late apoptotic cells at 6.50 uM measured after 24 hrs by Annexin V-FITC/propidium iodide staining based flow cytometry (reference value: 0.00%); type: functional; details: dose 6.5 µM
[19] = test system: HCT-116; assay: Induction of cell cycle arrest in human HCT-116 cells assessed as accumulation of cells at G2/M phase at 3.25 uM measured after […] by PI staining based flow cytometry analysis relative to control (reference value: 15.61%); type: functional
[20] = test system: HCT-116; assay: Induction of cell cycle arrest in human HCT-116 cells assessed as accumulation of cells at S phase at 6.50 uM measured after 48 hrs by PI staining based flow cytometry analysis relative to control (reference value: 5.55%); type: functional; details: dose 6.5 µM
[21] = test system: HCT-116; assay: Induction of cell cycle arrest in human HCT-116 cells assessed as accumulation of cells at G2/M phase at 6.50 uM measured after 48 hrs by PI staining based flow cytometry analysis relative to control (reference value: 15.61%); type: functional; details: dose 6.5 µM
[22] = target: T1, Tubulin (Homo sapiens) (UniProt P68371+Q9H4B7+P0DPH7+P68366+Q13509+Q71U36+P04350+Q3ZCM7+P07437+P68363+Q9BQE3+Q6PEY2+Q13885+Q9BVA1+Q9BUF5); assay: Inhibition of tubulin polymerization in human HCT-116 cells at 1.62 uM measured after 1 hr relative to control; type: cell-based
[23] = target: T1, Tubulin (Homo sapiens); assay: Inhibition of tubulin polymerization in human HCT-116 cells at 3.25 uM measured after 1 hr relative to control; type: cell-based
[24] = target: T1, Tubulin (Homo sapiens); assay: Inhibition of tubulin polymerization in human HCT-116 cells at 6.50 uM measured after 1 hr relative to control; type: cell-based; details: dose 6.5 µM
[25] = target: Tubulin; assay: Inhibition of tubulin polymerization in human HCT-116 cells; type: cell-based
[26] = test system: HCT-116; assay: Induction of cell cycle arrest in human HCT-116 cells assessed as accumulation of cells at S phase at 1.62 uM measured after 24 hrs by PI staining based flow cytometry analysis relative to control (reference value: 5.55%)
[27] = test system: HCT-116; assay: Induction of cell cycle arrest in human HCT-116 cells assessed as accumulation of cells at G2/M phase at 1.62 uM measured after 24 hrs by PI staining based flow cytometry analysis relative to control (reference value: 15.61%)
[28] = test system: HCT-116; assay: Induction of cell cycle arrest in human HCT-116 cells assessed as accumulation of cells at G0/G1 phase at 3.25 uM measured after 24 hrs by PI staining based flow cytometry analysis relative to control (reference value: 70.34%)

inhibition [22]: 33.4%
inhibition [23]: 36.5%
inhibition [24]: 65.2%
IC50 [25]: 4.51 µM
Compound: COc1ccc(/C=C(/C(=O)OCc2cn(Cc3cc(F)ccc3F)nn2)c2ccc(OC)c(OC)c2)cc1OC
IC50 [1]: 11.3 µM
IC50 [2]: 12.9 µM
IC50 [3]: 15.1 µM
IC50 at 24 h [4]: 72.2 µM
Activity [5]: Dose-Dependent Effect
Activity [6]: Dose-Dependent Effect
Activity [7]: Dose-Dependent Effect
Activity [8]: Dose-Dependent Effect
Activity [9]: Active
Activity [10]: Active
Activity [11]: 18.1%
Activity [12]: 0.52%
viability at 3.25 µM [13]: 44.6%
Activity [14]: 13.51%
Activity [15]: 25.22%
Activity [16]: 16.66%
Activity [17]: 10.71%
Activity [18]: 49.32%
Activity [19]: 38.72%
Activity [20]: 12.73%
Activity [21]: 46.89%
Activity [26]: 7.32%
Activity [27]: 22.06%
Activity [28]: 50.62%
